Measurements pooled from the literature.
Each line is one published result; the experiments were not run side by side. pEC50, pIC50, pKd: −log10 of the molar value.
Mc1r: Melanocyte-stimulating hormone receptor (Mc1r, Mus musculus, UniProt Q01727)
GCGR: Glucagon receptor (GCGR, Homo sapiens, UniProt P47871)
PSMB8: Proteasome subunit beta type-8 (PSMB8, Homo sapiens, UniProt P28062)

CSCC[C@H](N)C(=O)NCC(=O)N[C@@H](Cc1c[nH]cn1)C(=O)N[C@@H](Cc1ccccc1)C(=O)N[C@@H](CCCNC(=N)N)C(=O)N[C@@H](Cc1c[nH]c2ccccc12)C(=O)N[C@@H](CC(=O)O)C(=O)N[C@@H](CCCNC(=N)N)C(=O)N[C@@H](Cc1ccccc1)C(=O)NCC(=O)O — pEC50 (Mc1r; reporter gene, agonist): 5.80
N#Cc1ccc(COc2cccc(C3CCN(Cc4nc5ccc(C(=O)O)cc5n4C[C@@H]4CCO4)CC3)n2)c(F)c1 — pEC50 (GCGR; cAMP, agonist): < 4.70
N=C(N)NCCC[C@H](NC(=O)[C@H](CC(=O)O)NC(=O)[C@H](Cc1c[nH]c2ccccc12)NC(=O)[C@H](CCCNC(=N)N)NC(=O)[C@H](Cc1ccccc1)NC(=O)[C@H](Cc1c[nH]cn1)NC(=O)CN)C(=O)N[C@@H](Cc1ccccc1)C(=O)NCC(=O)O — pEC50 (Mc1r; reporter gene, agonist): 5.10
Cc1ncc(C(=O)N[C@@H](CC(C)C)C(=O)N[C@@H](CC2CCCC3CCCCC32)C(=O)N[C@H](/C=C/S(C)(=O)=O)Cc2ccc(CN)cc2)s1 (some centres unmarked) — pIC50 (PSMB8; enzyme activity, inhibitor; lysate): < 5.00
CCCC[C@H](NC(=O)[C@@H](NC(=O)[C@@H](N)Cc1ccc(O)cc1)C(C)C)C(=O)NCC(=O)N[C@@H](Cc1c[nH]cn1)C(=O)N[C@@H](Cc1ccccc1)C(=O)N[C@@H](CCCN=C(N)N)C(=O)N[C@@H](Cc1c[nH]c2ccccc12)C(=O)N[C@@H](CC(=O)O)C(=O)N[C@@H](CCCN=C(N)N)C(=O)N[C@@H](Cc1ccccc1)C(=O)NCC(=O)O — pEC50 (Mc1r; reporter gene, agonist): 6.41
CCOc1ccc2c(-c3cc(C)nc(Nc4cc(OC)cc(C(F)(F)F)c4)n3)cnn2n1 — pIC50 (Homeodomain-interacting protein kinase 2 (HIPK2, Homo sapiens, UniProt Q9H2X6); enzyme activity, inhibitor): < 5.00
CC(C)C[C@H](NC(=O)[C@H](Cc1ccccc1)N=[N+]=[N-])C(=O)N[C@@H](CC(F)(F)F)C(=O)N[C@H](/C=C/S(C)(=O)=O)Cc1ccc(CN)cc1 — pIC50 (PSMB8; enzyme activity, inhibitor; lysate): 5.74
CN1CCN(c2ccc(Nc3ncc4cc(C#N)c(=O)n(C5CCCC5)c4n3)cc2)CC1 — pIC50 (Dual specificity tyrosine-phosphorylation-regulated kinase 1B (DYRK1B, Homo sapiens, UniProt Q9Y463); enzyme activity, inhibitor): 6.62
CC[C@H](C)[C@H](NC(=O)[C@H](CO)NC(=O)[C@H](Cc1ccc(O)cc1)NC(=O)[C@H](CC(=O)O)NC(=O)[C@H](CO)NC(=O)[C@@H](NC(=O)[C@H](Cc1ccccc1)NC(=O)[C@@H](NC(=O)CNC(=O)[C@H](CCC(=O)O)NC(=O)[C@H](C)NC(=O)[C@@H](N)Cc1ccc(O)cc1)[C@@H](C)O)[C@@H](C)CC)C(=O)N[C@@H](C)C(=O)N[C@@H](CCSC)C(=O)N[C@@H](CC(=O)O)C(=O)N[C@@H](CCCCN)C(=O)N[C@H](C(=O)N[C@@H](Cc1c[nH]cn1)C(=O)N[C@@H](CCC(N)=O)C(=O)N[C@@H](CCC(N)=O)C(=O)N[C@@H](CC(=O)O)C(=O)N[C@@H](Cc1ccccc1)C(=O)N[C@H](C(=O)N[C@@H](CC(N)=O)C(=O)N[C@@H](Cc1c[nH]c2ccccc12)C(=O)N[C@@H](CC(C)C)C(=O)N[C@@H](CC(C)C)C(=O)N[C@@H](C)C(=O)N[C@@H](CCC(N)=O)C(=O)N[C@@H](CCCCN)C(=O)NCC(=O)N[C@@H](CCCCN)C(=O)N[C@@H](CCCCN)C(=O)N[C@@H](CC(N)=O)C(=O)N[C@@H](CC(=O)O)C(=O)N[C@@H](Cc1c[nH]c2ccccc12)C(=O)N[C@@H](CCCCN)C(=O)N[C@@H](Cc1c[nH]cn1)C(=O)N[C@@H](CC(N)=O)C(=O)N[C@H](C(=O)N[C@H](C(=O)N[C@@H](CCC(N)=O)C(=O)O)[C@@H](C)O)[C@@H](C)CC)C(C)C)[C@@H](C)CC — pEC50 (GCGR; reporter gene, agonist, luciferase): < 6.00
C[C@@H]1NC(=O)[C@H](CCCNC(=N)N)NC(=O)[C@H](Cc2ccccc2)NC(=O)[C@H](Cc2ccccc2)NC(=O)[C@H](CCCNC(=N)N)NC(=O)[C@@H]2CCCN2C(=O)[C@H]2CCCN2C(=O)[C@H](Cc2ccccc2)NC1=O — pEC50 (Mc1r; reporter gene, agonist): < 4.00
Cc1ncc(C(=O)N[C@@H](CC(C)C)C(=O)N[C@@H](CCC2CCCCC2)C(=O)N[C@H](/C=C/S(C)(=O)=O)Cc2ccc(CN)cc2)s1 — pIC50 (PSMB8; enzyme activity, inhibitor; lysate): 5.40
CC1=C(/C=C/C(C)=C/C=C/C(C)=C/C=O)C(C)(C)CCC1 — pKd (Cellular retinoic acid-binding protein 2 (CRABP2, Homo sapiens, UniProt P29373, L122E/R112L/R133K); binding, fluorescence): 8.87
CSCC[C@H](NC(=O)[C@@H](NC(=O)[C@@H](N)Cc1ccc(O)cc1)C(C)C)C(=O)NCC(=O)O — pEC50 (Mc1r; reporter gene, agonist): < 4.00
Cc1ncc(C(=O)N[C@@H](CC(C)C)C(=O)N[C@@H](CC(C)C)C(=O)N[C@H](/C=C/S(C)(=O)=O)Cc2ccc(CN)cc2)s1 — pIC50 (PSMB8; enzyme activity, inhibitor; lysate): < 5.00
